Assay: Toxicity liver stage against HepG2, at 10uM
Format: cell-based
Design: test concentration 10 uM, cell line HepG2-A16-CD81EGFP
Details: human, HepG2-A16-CD81EGFP cells; read-out: INHIBITION
How it was run: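 Uninfected HepG2-A16-CD81EGFP cells, 3 × 10^3 per well, 1536-well, plated on prespotted compound at 10 μM final, parasite-free screening media added to match infected plates; puromycin 10 μM positive, DMSO 0.5% negative; run in parallel with 48 h PbLuc assay at 37 °C, 5% CO2; viability by CellTiter-Glo luminescence, normalized to controls.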

Compound | cytotoxicity at 10 µM [%]
Cc1ccc(O)c(CN2CCn3nc(C(=O)N4CCCC4)cc3C2)n1 | 1.5
O=C(NC1CC1)c1cc(C2CCCN(Cc3ccccn3)C2)no1 (configuration not stated) | -31.9
CC1CCCN(c2ccccc2OCC(=O)NC2CCOCC2)C1 (configuration not stated) | -23.5
CCCn1cnnc1CN(C)C(=O)C1CCC(=O)N(C2CCCC2)C1 (configuration not stated) | 2.95
CN(C)c1cc(CNC(=O)c2ccc(=O)[nH]n2)ccn1 | 0.962
N#Cc1cccc(CNCCNC(=O)Cc2cccc(F)c2)c1 | 3.7
CCN(Cc1ccncc1)C(=O)c1cn(CC2CCCNC2)nn1 (configuration not stated) | 5.35
COCc1nc(C(=O)N2CCCC(n3nc(C)cc3C)C2)cs1 (configuration not stated) | -8.57
Cn1cc(N2CC3(CCN(CC4CC4)C3)CC2=O)cn1 (configuration not stated) | 1.84
CC(NC(=O)NCCCN1CCCC1=O)c1ccc(Cl)s1 (configuration not stated) | -8.28
CN1CCN(C2CCN(CCOc3ccc(Cl)cc3)CC2)C1=O | -5.36
CC1CN(c2ncnc3c2cnn3C)CCN1c1nccs1 (configuration not stated) | 7.04
CC1c2ccc(F)cc2CCN1C(=O)c1[nH]c(=O)[nH]c(=O)c1N (configuration not stated) | -5.22
Cc1nc2cc(=O)[nH]n2c(C)c1CC(=O)Nc1cn[nH]c1 | 6.13
Cc1cccnc1C(NC(=O)CNC(=O)c1ccoc1C)C(C)C (configuration not stated) | 2.45
CC(NC(=O)Nc1cc(F)ccc1N1CCCCC1)c1nncn1C (configuration not stated) | -3.36
CN(C)c1ccc(C(=O)N2CCCC(n3cncn3)C2)nn1 (configuration not stated) | 0.47
Cc1cnc(N2CCC(c3ccccc3)CC2)nc1-c1ccnn1C | 4.68
CCn1nc(C)c2c1cnn2CCNS(=O)(=O)CC | 2.63
COc1ccc(CNC[C@H]2COCc3nc4cc(F)ccc4n32)cn1 | 0.734
Cc1cc(CN2CCC(CNC(=O)C3(c4ccccc4)CC3)C2)[nH]n1 (configuration not stated) | -145
CC(C)(C)c1noc(CCCC(=O)NCC2CCS(=O)(=O)C2)n1 (configuration not stated) | -15.4
CCC(Nc1cccc(Oc2ccc(C#N)cc2)c1)C(N)=O (configuration not stated) | 38

Compound | cytotoxicity at 10 µM [%]
N#Cc1cccnc1NCCC1CCN(CC(F)(F)F)CC1 | 11
CCS(=O)(=O)N1Cc2nccn2CC(COc2cccnc2)C1 (configuration not stated) | -2.34
Cc1ccc(C(=O)N2CCC(Oc3c(C)cccc3C)CC2)c(=O)[nH]1 | -2.51
Cc1ncnc2c1CCN(C(=O)Cc1cccc(F)c1)CC2 | -5.95
Brc1cc2c(cc1CN1CCC(N3CCCCC3)CC1)OCCO2 | 50.1
Cc1cnc(NCCc2c[nH]cn2)nc1-c1ccnn1C | -2.53
COc1ccc(NC(=O)CCN2CC=C(c3cnn(C)c3)CC2)c(C)c1 | -4.08
Cc1noc(C(C)N2CCN(CCOCC(F)(F)F)CC2)n1 (configuration not stated) | -1.4
COc1cccc(NC(=O)Cn2cc(-c3ccccc3)ncc2=O)c1 | -0.0638
CC(C)Cc1cc(C(=O)NCC(O)c2ccc(F)cc2)n(C)n1 (configuration not stated) | -2.96
CC(C)Nc1ncnc2c1CCN(C(=O)Cc1ccccn1)CC2 | 3.3
COc1ccccc1N1CCCC(Nc2ncccn2)C1=O (configuration not stated) | 4.96
C[C@@H]1CN(C2(C(=O)N3CCCCCC3)Cc3ccccc3C2)C[C@H](C)O1 | -2.04
O=C(c1csc(-c2ccco2)n1)N(CC1CCOC1)C1CC1 (configuration not stated) | -2.72
COc1ccccc1C1CCCN1CC(=O)N1CCC(C(N)=O)CC1 (configuration not stated) | -24.8
CCCc1nc(C(=O)N2CCN(C(=O)c3ccc(OC)cc3)CC2)cs1 | -3.07
Cn1ccnc1CN1CCC2(CC1)COCCN(S(C)(=O)=O)C2 | 3.39
CC1(C(=O)N2CCOCC2)CN(Cc2ccccn2)CCO1 (configuration not stated) | 2.86
Cc1ccccc1-c1cc(C(=O)NCCN2CCCS2(=O)=O)[nH]n1 | -12.9
CSCC(=O)N[C@H]1CC[C@H](Nc2nccc(-c3ccncc3)n2)C1 | 11.8
O=C(c1cc(-n2cnnn2)ccc1Cl)N1CCC2(CC1)OCCO2 | -1.66
CS(=O)(=O)N1CCCCCC1C1CCN(c2ncccn2)CC1 (configuration not stated) | -7.98
Cc1noc(CCCC(=O)NC(C)c2nnc3n2CCCCC3)n1 (configuration not stated) | 3.21

Compound | cytotoxicity at 10 µM [%]
Cc1ccc(Cn2nc(C)c3c(C(=O)O)c(Cl)c(C4CC4)nc32)cc1 | 6.75
CCCS(=O)(=O)NCCn1ccc(-c2cccs2)n1 | 5.55
O=C(NCc1cccnc1)Nc1cc(C(F)(F)F)c[nH]c1=O | -1.78
Cc1ncsc1CN1C[C@@H]2CC[C@H]1CN(Cc1ccccc1)C2 | -14.1
Cc1cc(C(=O)N2C[C@@H]3CCCO[C@@H]3[C@H](N3CCOCC3)C2)c(C)[nH]1 | 4.5
CN(C)CCCN1CC2(CCN(C(=O)C3(C)CCCCO3)CC2)OC1=O (configuration not stated) | -8.76
CCSCC(C)NCc1ccccc1-n1ccnc1 (configuration not stated) | 11.7
Cc1csc2c(N3CCC(NCCCc4ccncc4)CC3)ncnc12 | -1.54
CCn1c(C)nnc1SCCNc1cc(N2CCOCC2)ncn1 | 0.801
Cc1nc(CN2CCC(N(C)Cc3nnc(C4CC4)n3C)C2)oc1C (configuration not stated) | -16.1
CCN(c1ccc(C(=O)N2CCCCC2)cc1)S(=O)(=O)CC | 1.85
c1cnc(OCc2nnc3n2CCN(CC2CC2)C3)nc1 | -1.93
CCN1CCN(C(=O)c2cn(Cc3ccccc3)c3ncccc23)CC1 | -1.6
COCCNC(=O)c1ccc2c(=O)n3c(nc2c1)CCN(C)CC3 | -1.02
CCOC(=O)CC1CCCCN1C(=O)c1cccc2ccnn12 (configuration not stated) | -105
CCn1cc(CNC2CCN(c3c(F)cccc3F)C2)cn1 (configuration not stated) | -2.93
CCc1cc(N2CCC(NCc3ccc(C)o3)CC2)ncn1 | 2.84
Cc1noc(C2CCCN(Cn3cc(Br)cn3)C2)n1 (configuration not stated) | -3.67
COCCN(C)C(=O)Nc1ccn(-c2cccc(C(F)(F)F)c2)n1 | -2.16
O=S(=O)(C1CC1)N1CCc2ncnc(N3CCOCC3)c2CC1 | -109
CN(CC(=O)Nc1cccnc1)C1CCCN(c2cccnn2)C1 (configuration not stated) | -2.42
CC(C)COC(=O)N1CCCN(C(C)c2nnc(CC(C)C)o2)CC1 (configuration not stated) | 8.69
CCC1(c2ccc(NS(=O)(=O)c3cccs3)cc2)CCC(=O)NC1=O (configuration not stated) | -8.55

Compound | cytotoxicity at 10 µM [%]
CCCc1cnc(C)nc1N1CCC(Cn2cc(CO)nn2)CC1 | -4.57
CCCNc1nc(CS(=O)(=O)c2ccccc2)cs1 | 0.939
Cn1cccc1C(=O)N1CCC2(CC1)CN(c1cncnc1)C(=O)CO2 | 4.35
CN(C)CC(=O)N1C[C@@H]2CC[C@H](Oc3ccccc3Cl)[C@@H]2C1 | 3.22
OCCN(Cc1ccno1)Cc1cc(Br)ccc1F | 6
CS(=O)(=O)NC1CCN(C(=O)NCc2cc[nH]n2)CC1 | -6.37
CC(Cn1ccnc1)NC(=O)Nc1ccccn1 (configuration not stated) | -16.4
CCc1nnc(CN2CCOC(Cn3cc(C)cn3)C2)o1 (configuration not stated) | -6.59
CN(C)CCOCc1cncc2c1CCN(Cc1ccccn1)C2 | 2.2
COCCO[C@H]1CCN(C(=O)C2CCOCC2)[C@H]1Cc1ccncc1 | 4.32
O=C(C1CCOC1)N1CCC2(CC1)COCCN(Cc1ccncc1)C2 (configuration not stated) | -86
O=C(NCCc1ccccc1)N1CCCCC1C1OCCO1 (configuration not stated) | -45.2
Cc1ccc(N2CCCN(C(=O)CC3C=CCC3)CC2)nn1 (configuration not stated) | -9.2
Cc1ccccc1CNc1nc(O)cc(C2CC(=O)N(C)C2)n1 (configuration not stated) | -0.336
O=S1(=O)NC(C2CCN(Cc3ccncc3)CC2)Nc2ccccc21 (configuration not stated) | -19.3
CCn1c(C2CCCN(Cc3ccnc4ccccc34)C2)nn(C)c1=O (configuration not stated) | -5.92
CCOc1ccccc1N1CCN(CC2(O)CCCNC2)CC1 (configuration not stated) | -2.36
O=C(c1ccon1)N1CCc2ncnc(NCc3ccccn3)c2CC1 | 0.436
Cc1ccc(-n2cc(CN3CCOCC3)c(-c3cccc(C)c3)n2)cc1 | -0.906
COC(CNC(=O)c1ccoc1)c1cccc(Cl)c1 (configuration not stated) | 3.3
O=C1CCC2(CCN(Cc3cc(F)ccc3Cl)CC2)CN1C1CCCC1 | 53.1
Cc1ccc(N2CCN(C(=O)[C@@H]3CCC(=O)N3)CC2=O)cc1 | -4.18
Cc1noc(C(C)C)c1C(=O)NCC(c1ccccc1)N(C)C (configuration not stated) | -7.72

Compound | cytotoxicity at 10 µM [%]
COCC(=O)N1CCc2[nH]nc(-c3ccc4c(c3)OCO4)c2C1 | -137
O=C(CCn1ccc2ccccc21)N1CCC(Nc2cccnn2)CC1 | 3.79
CC(C)CSc1ccc(-n2cccn2)nn1 | -218
Cc1cc(C)nc(Nc2cc(C3CCCN(C)C3)nc(C)n2)n1 (configuration not stated) | -5.12
CN1CCN(Cc2ccccc2CNC(=O)c2cc(Br)ccc2F)CC1 | 6.37
CC(=O)NCC[C@H]1CC(C)(C)Oc2ccccc21 | -0.363
CCOc1cc(CNC(=O)c2cnn(CC)c2C(F)(F)F)ccn1 | 16.8
CCOCc1ccccc1CNc1ccc2nncn2n1 | 0.84
CCc1n[nH]c(=O)c(C(=O)N2CCSCC2)c1CC | 19.5
Cc1ccc(-c2nn(C)c(C(=O)O)c2Br)cc1 | -49.7
CC(C)c1noc(C(C)N2CCN(Cc3ccco3)CC2)n1 (configuration not stated) | -7.67
Cn1cc(C(=O)NCc2ccc(N3CCNC(=O)C3)c(F)c2)cn1 | -2.97
FC1(F)CCN(Cc2ccccn2)CC12CCN(c1cccnc1)C2 (configuration not stated) | 25.5
Cn1cccc1C(O)CNC(=O)c1ccc(C(F)(F)F)cc1 (configuration not stated) | 2.9
O=C(CCc1ccccn1)N1CCN(C(=O)CC2CCCCC2)CC1 | -1.8
CCc1nc(CN2CCCC(NCc3nnc(C4CC4)o3)C2)no1 (configuration not stated) | -5.73
COc1ccc(C(=O)N2CCCC(NC(=O)C(C)C)C2)c(O)c1 (configuration not stated) | 0.301
CC(C)CCN1CC2(CCCN(C(=O)NCc3cccs3)C2)CCC1=O (configuration not stated) | -11.9
CCc1cc(CN(C)C(=O)c2cc(=O)[nH]c(=O)[nH]2)on1 | 8.71
CSc1ccccc1NC(=O)CCN1CCC(C(=O)N(C)C)CC1 | 6.47
